Data reported in article PMC4726456 (Cell, 2014).
Substitutions are numbered along the chain they refer to. Names and notes keep the numbering of the source. Values joined by “and” are separate entries in the source; they are usually repeats but may differ in a detail not shown here. Identical values can stand only once.

Legend:
microtubules and tubulin = experiment: Acetylation activity of TAT mutants with microtubules and tubulin; format: biochemical; conditions: Figure 2C
[1] = tested on: dolastatin-induced tubulin rings; experiment: Stacking of dolastatin-induced tubulin rings by TAT; conditions: Figures S3D, S3E
microtubules [2] = experiment: Activity of bead-coupled biotinylated TAT with microtubules; format: biochemical; conditions: 1 µm streptavidin beads; Figure 6A
Procedure, shortened: (§1)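 Biotinylated TAT was either immobilized on 1 µm diameter streptavidin beads or left free in solution. Each form was reacted with tubulin or with microtubules. Activity was normalized to the free enzyme. About 15% unpolymerized tubulin was present in the microtubule reactions.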

tubulin [3] = experiment: Activity of bead-coupled biotinylated TAT with tubulin; format: biochemical; conditions: 1 µm streptavidin beads; Figure 6A
Procedure, shortened: as §1

microtubules [4] = experiment: Single-molecule TIRF of TAT-GFP scanning on microtubules; format: binding; conditions: for Effect on TAT-GFP microtubule scanning: saturating concentration of MAP
[5] = tested on: S. cerevisiae microtubules; experiment: Single-molecule TIRF of TAT-GFP on S. cerevisiae microtubules; format: binding, Saccharomyces cerevisiae; conditions: purified S. cerevisiae microtubules and engineered with human C-terminal tails
microtubules [6] = format: biochemical; conditions: for Effect on microtubule acetylation by TAT: saturating concentration of MAP
tubulin [7] = experiment: Tubulin acetylation assay; format: biochemical
microtubules [8] = experiment: Microtubule acetylation assay; format: biochemical; conditions: bulk measurements
microtubules [9] = experiment: TAT binding to microtubules in sedimentation assays; conditions: read-out: Kd for microtubules, Figure S3B and C
unpolymerized tubulin = experiment: TAT-tubulin complex formation by analytical ultracentrifugation; format: binding; conditions: TAT concentrations as high as 40 µM
tubulin polymers = experiment: TAT activity with tubulin polymers of diverse geometries; format: biochemical; conditions: Figure 3A, N≥3
Procedure, shortened: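 Microtubule substrate was stabilized with 20 µM taxol. Negative-stain EM confirmed dolastatin-10 rings, Zn sheets and microtubules under the reaction conditions. Values are means ± S.E.M. (N≥3), compared by t-test.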

microtubules [10] = experiment: Immunofluorescence of acetylation distribution on microtubules; format: biochemical; conditions: taxol stabilized microtubules; antibody specific for acetylated tubulin; Figure 4
Procedure, shortened: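 Recombinant TAT acetylated taxol-stabilized microtubules in vitro. Excess enzyme was used at a 10:1 TAT:tubulin molar ratio and sampled over a time course. Marks were detected by immunofluorescence. Line-scans were taken along microtubules in the acetylated-tubulin channel. End analysis at 15 s averaged 25 line-scans from the tip to 5 µm inward.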

TAT = conditions: ref Friedmann et al., 2012; cited from earlier work

B1: F105A TAT mutant: F105A TAT mutant defective in acetylation (protein)
chain: MEFPFDVDALFPERITVLDQHLRPPARRPGTTTPARVDLQQQIMTIIDELGKASAKAQNLSAPITSASRMQSNRHVVYILKDSSARPAGKGAIIGFIKVGYKKLAVLDDREAHNEVEPLCILDFYIHESVQRHGHGRELFQYMLQKERVEPHQLAIDRPSQKLLKFLNKHYNLETTVPQVNNFVIFEGFFAHQHRPPAPSLRATRHSRAAAVDPTPAAPARKLPPKRAEGDIKPYSSSDREFLKVAVEPPWPLNRAPRRATPPAHPPPRSSSLGNSPERGPLRPFVPEQELLRSLRLCPPHPTARLLLAADPGGSPAQRRRTRGTPPGLVAQSCCYSRHGGVNSSSPNTGNQDSKQGEQETKNRSASEEQALSQDGSGEKPMHTAPPQAPAPPAQSWTVGGDILNARFIRNLQERRSTRPW
- Effect of mutation on TAT activity (microtubules and tubulin; N≥3): defective in acetylation
- Effect of mutation on TAT activity (microtubules and tubulin; N≥3, listed as Phe105): severely impairs enzyme activity with both tubulin and microtubules
- Stacking of dolastatin-induced tubulin rings [1]: impaired in stack formation

B2: bead-coupled TAT: C-terminally biotinylated TAT construct coupled to streptavidin beads 1 µm in diameter (protein, UniProt Q5SQI0 1-421, looked up)
Alpha-tubulin …: B1 chain with A105F
modifications: C-terminal biotin, streptavidin beads
- Reduction of activity with microtubules on bead coupling (microtubules [2]): ~89%
- Activity with tubulin when bead-coupled (tubulin [3]): retained activity with tubulin

B3: TAT-GFP: purified TAT-GFP for single-molecule TIRF microscopy (protein)
chain: B1 chain with A105F
modifications: left off: GFP, end not stated, kept
- Interaction time (τ), doublecortin (microtubules [4]; microtubules with saturating doublecortin): 1.4 s
- 1D diffusion coefficient on microtubules (microtubules [4]; undecorated microtubules, MSD fit, 100 ms frames, mean, legend: fit): 0.27 µm^2/s and 0.27 ± 0.01 µm^2/s
- Scan starting position (microtubules [4]; undecorated microtubules, N=163, Figure 5D): randomly distributed on the microtubule, showing no bias for ends
- Interaction time (τ) on microtubules (microtubules [4]; undecorated microtubules, exponential fit corrected for photobleaching, N=269): 1.5 s and 1.5 ± 0.3 s
- Scanning on S. cerevisiae microtubules [5]: do not observe TAT-GFP scanning
- Activity of GFP fusion vs untagged protein (microtubules [6]; Figure S5): comparable to that of the untagged protein

B4: TAT: Homo sapiens TAT (1–196) expressed in Escherichia coli as a GST-fusion (protein)
chain: MEFPFDVDALFPERITVLDQHLRPPARRPGTTTPARVDLQQQIMTIIDELGKASAKAQNLSAPITSASRMQSNRHVVYILKDSSARPAGKGAIIGFIKVGYKKLFVLDDREAHNEVEPLCILDFYIHESVQRHGHGRELFQYMLQKERVEPHQLAIDRPSQKLLKFLNKHYNLETTVPQVNNFVIFEGFFAHQHRP
modifications: left off: GST, end not stated, state not stated
- Catalytic rate with tubulin (tubulin [7]): 0.4 h⁻¹
- Acetylation rate with microtubules (microtubules [8]): ~1.6 h⁻¹
- Kd (microtubules [9]): ~44 µM
- Stable complex formation with unpolymerized tubulin (unpolymerized tubulin): undetectable
- Stacking of dolastatin-induced tubulin rings [1]: promotes stacking of dolastatin-induced tubulin rings in a dose-dependent manner
- TAT activity with microtubules vs unpolymerized tubulin (tubulin polymers): largest activity enhancement over unpolymerized tubulin is seen with microtubules
- Total microtubule length scanned, subtilisin-treated vs untreated microtubules (microtubules [4]; 50 microtubules, Figure 5F): covers the same total microtubule length
- Interaction time (τ), labeled spastin (microtubules [4]; microtubules coated with DyLight 550 labeled spastin, ATPγS): 1.5 s
- Average microtubule length scanned (microtubules [4]; undecorated microtubules, Figure S5B): 2.9 µm
- Maximum scan excursion (microtubules [4]; undecorated microtubules, excursions up to, Figure S5B): up to 10.4 µm
- Acetylation of unmodified microtubules vs brain microtubules (microtubules [6]; Figures S5G and S5H): as effectively as brain microtubules
- Microtubule acetylation after removal of C-terminal tails (microtubules [6]; subtilisin microtubules, Figure 5F): unaffected by removal of the C-terminal tails
- Distribution of acetylation along microtubule (microtubules [10]): acetylates along the entire microtubule without a preference for ends
- Km (TAT): ~32 µM

B5: doublecortin: microtubule binding protein covering the fenestration at the vertices between four tubulin dimers (protein)
chain: MELDFGHFDERDKTSRNMRGSRMNGLPSPTHSAHCSFYRTRTLQALSNEKKAKKVRFYRNGDRYFKGIVYAVSSDRFRSFDALLADLTRSLSDNINLPQGVRYIYTIDGSRKIGSMDELEEGESYVCSSDNFFKKVEYTKNVNPNWSVNVKTSANMKAPQSLASSNSAQARENKDFVRPKLVTIIRSGVKPRKAVRVLLNKKTAHSFEQVLTDITEAIKLETGVVKKLYTLDGKQVTCLHDFFGDDDVFIACGPEKFRYAQDDFSLDENECRVMKGNPSATAGPKASPTPQKTSAKSPGPMRRSKSPADSGNDQDANGTSSSQLSTPKSKQSPISTPTSPGSLRKHKDLYLPLSLDDSDSLGDSM
- Effect on TAT-GFP microtubule scanning (microtubules [4]; Figure 5F): no effect
- Effect on microtubule acetylation by TAT (microtubules [6]; Figure 5F): no effect

B6: kinesin: motor domain of kinesin-5 (protein)
chain: MASQPNSSAKKKEEKGKNIQVVVRCRPFNLAERKASAHSIVECDPVRKEVSVRTGGLADKSSRKTYTFDMVFGASTKQIDVYRSVVCPILDEVIMGYNCTIFAYGQTGTGKTFTMEGERSPNEEYTWEEDPLAGIIPRTLHQIFEKLTDNGTEFSVKVSLLEIYNEELFDLLNPSSDVSERLQMFDDPRNKRGVIIKGLEEITVHNKDEVYQILEKGAAKRTTAATLMNAYSSRSHSVFSVTIHMKETTIDGEELVKIGKLNLVDLAGSENIGRSGAVDKRAREAGNINQSLLTLGRVITALVERTPHVPYRESKLTRILQDSLGGRTRTSIIATISPASLNLEETLSTLEYAHRAKNILNKPEVNQKLTKKALIKEYTEEIERLKRDLAAAREKNGVYISEENFRVMSGKLTVQEEQIVELIEKIGAVEEELNRVTELFMDNKNELDQCKSDLQNKTQELETTQKHLQETKLQLVKEEYITSALESTEEKLHDAASKLLNTVEETTKDVSGLHSKLDRKKAVDQHNAEAQDIFGKNLNSLFNNMEELIKDGSSKQKAMLEVHKTLFGNLLSSSVSALDTITTVALGSLTSIPENVSTHVSQIFNMILKEQSLAAESKTVLQELINVLKTDLLSSLEMILSPTVVSILKINSQLKHIFKTSLTVADKIEDQKKELDGFLSILCNNLHELQENTICSLVESQKQCGNLTEDLKTIKQTHSQELCKLMNLWTERFCALEEKCENIQKPLSSVQENIQQKSKDIVNKMTFHSQKFCADSDGFSQELRNFNQEGTKLVEESVKHSDKLNGNLEKISQETEQRCESLNTRTVYFSEQWVSSLNEREQELHNLLEVVSQCCEASSSDITEKSDGRKAAHEKQHNIFLDQMTIDEDKLIAQNLELNETIKIGLTKLNCFLEQDLKLDIPTGTTPQRKSYLYPSTLVRTEPREHLLDQLKRKQPELLMMLNCSENNKEETIPDVDVEEAVLGQYTEEPLSQEPSVDAGVDCSSIGGVPFFQHKKSHGKDKENRGINTLERSKVEETTEHLVTKSRLPLRAQINL
- Effect on TAT-GFP microtubule scanning (microtubules [4]; Figure 5F): no effect
- Effect on microtubule acetylation by TAT (microtubules [6]; Figure 5F): no effect
